# HSP90 refold inh: HSP90 inhibitors, primary screen, cell lysate, luminescence | 290,000 compounds, 0.91% hits | inhibition, % at 5.6 µM | Rabbit reticulocyte lysate, luciferase refolding luminescence, 3 h;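 active = inhibition above the screen-wide mean plus 3 SD, computed separately per campaign, cut at about 16% in these data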;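 note: inhibitors lower the luminescence because luciferase stays unfolded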
# PPC-1+TRAIL kill: compounds killing PPC-1 cancer cells with TRAIL present, primary screen, TRAIL potentiator project, ATPLite luminescence, uHTS; cell killing (% activity), % at 4 µM or 5 µM; AID 1443, 2008; 220,000 compounds, 0.41% hits; PPC-1 cells + TRAIL, ATPLite viability luminescence;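 active = cell killing above 50% in the first pass at 4 µM, then a duplicate retest at 5 µM averaging 50% or more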
# FLuc inhib CS: firefly luciferase enzyme inhibitors, primary screen, artefact control for luciferase-based inhibitor screens, biochemical, luminescence, ATPLite; inhibition, % at 10 µM; 200,000 compounds, 1.5% hits; 10 min; Luciferin 4-monooxygenase (Photinus pyralis), P08659;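 active = inhibition above about 50% when tested at 10 µM, limit read from the data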
# Target sequence (P08659 whole entry, looked up): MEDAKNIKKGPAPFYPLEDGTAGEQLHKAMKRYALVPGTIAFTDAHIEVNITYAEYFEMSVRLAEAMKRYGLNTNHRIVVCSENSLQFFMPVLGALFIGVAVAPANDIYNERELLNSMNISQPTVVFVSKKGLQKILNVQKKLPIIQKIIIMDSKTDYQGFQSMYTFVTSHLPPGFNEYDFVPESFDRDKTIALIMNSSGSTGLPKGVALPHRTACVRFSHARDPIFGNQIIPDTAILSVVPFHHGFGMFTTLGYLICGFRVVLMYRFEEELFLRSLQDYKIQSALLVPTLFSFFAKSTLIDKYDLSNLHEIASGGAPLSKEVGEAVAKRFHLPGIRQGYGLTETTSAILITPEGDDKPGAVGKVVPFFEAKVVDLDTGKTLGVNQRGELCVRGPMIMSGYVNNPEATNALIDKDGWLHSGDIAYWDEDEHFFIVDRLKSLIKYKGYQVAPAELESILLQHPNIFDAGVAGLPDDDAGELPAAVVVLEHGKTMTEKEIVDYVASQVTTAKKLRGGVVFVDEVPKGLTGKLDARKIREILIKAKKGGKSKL
# C8 TRAIL sens: viability loss with TRAIL in NB7+C8 cells, primary screen, TRAIL sensitizer project, cell-based, ATPlite luminescence; inhibition (viability loss, TRAIL sensitization), % at 10 µM; 360,000 compounds, 1% hits; AID 624354, 2012;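 active = compounds causing at least 50% loss of cell viability in the single-dose screen, relative to plate controls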
# FLuc stim CS: FLuc activators, initial screening, artefact control for FLuc-dependent activation tests, biochemical, ATPlite luminescence; Luciferin 4-monooxygenase (Photinus pyralis), P08659; ATPlite luciferase biochemical, 10 min; 0 = ATP-free wells, 1 = DMSO control; activation factor at 10 µM; 200,000 tested, under 10 active;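 active = luciferase activation factor, scaled between plate controls, of at least 2 with compound at 10 µM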
#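 Material: Luciferase/luciferin reagent mix | Doses: Test compounds dosed from 2 mM stocks in 100% DMSO | Timing: 10 min incubation after luciferase reagent addition, room temperature | Measured by: Luminescence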
# PPC-1 tox: cytotoxicity in PPC-1 cells, confirmation, cytotoxicity control for TRAIL apoptosis potentiator project, cell-based, ATP content luminescence; shares compounds with PPC-1+TRAIL kill; PPC-1 viability, ATPlite luminescence, overnight; cytotoxicity, % at 5 µM; 1,200 compounds, 50% hits;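 active = reconfirmed compounds whose average cytotoxicity reaches 50% or more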
# HSP90 inh confirm: HSP90 inhibitors, confirmation, cell lysate, luminescence. shares compounds with HSP90 refold inh. rabbit reticulocyte lysate, luciferase refolding luminescence, 3 h. inhibition, % at 5.9 µM. 2,300 compounds, 64% hits. AID 1846, 2009; in the data active = inhibition above about 18%
# luciferase ctr: firefly luciferase inhibitors, HSP90 counter-screen, confirmation, artefact control for HSP90 inhibitor project, biochemical, luminescence, triplicate; shares compounds with HSP90 refold inh; inhibition, % at 5.9 µM; purified native firefly luciferase; 2,300 compounds, 48% hits;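 active = inhibition above the mean inhibition of all tested sample wells plus 3 SD, cut at about 10% in these data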
# Hits are given with their value; – = inactive; · = not tested or not shown. In the library only some 2% were active in any assay of this set; here they are far more common.
SMILES,HSP90 refold inh,PPC-1+TRAIL kill,FLuc inhib CS,C8 TRAIL sens,FLuc stim CS,PPC-1 tox,HSP90 inh confirm,luciferase ctr
O=C(O)CC(NC(=O)c1ccccc1NC(=O)c1ccccc1)C(=O)O (centres undefined),–,–,–,–,–,–,·,·
C/C(=N\NC(=O)c1ccccc1)C1C2C=CC(C2)C1(C)C (centres undefined),–,·,·,–,·,·,·,·
COCCn1c(C)cc(C(=O)COC(=O)c2n[nH]c3ccccc23)c1C,44.0,81.8,93.5,87.8,–,83.7,66.5,69.3
Cc1nc2sc(-c3ccccc3)cc2c(=O)n1N,19.3,–,·,60.3,·,–,77.2,65.8
O=C(Nc1ccc(C(=O)O)cc1)/C(=C\C=C\c1ccccc1)NC(=O)c1cccc(Br)c1,–,–,–,–,–,·,·,·
Cc1cccc(C(=O)n2c(=S)nc3cc(C)ccn32)c1,18,78,·,82,·,79,57,47
COc1cc(SC)ccc1C(=O)Nc1ccc(Br)cn1,33,88,·,86,·,88,87,83
CCN(CC)c1ccc2cc(-c3nc4ccccc4[nH]3)c(=O)oc2c1,35,96,96,95,–,95,68,67
O=[N+]([O-])c1ccccc1OCc1nc(-c2cccs2)no1,–,–,–,–,–,·,·,·
Cc1cc(C(=O)CN2C(=O)c3ccccc3S2(=O)=O)c(C)n1CC1CCCO1 (centres undefined),24,86,–,83,–,85,28,–
O=C(Nc1cccc(C(=O)O)c1)/C(=C\c1cccc([N+](=O)[O-])c1)NC(=O)c1ccc(Br)cc1,·,·,·,–,·,·,·,·
O=C(Nc1ccccc1)Nc1cc(OCC(F)(F)F)cc(OCC(F)(F)F)c1,–,–,–,–,–,–,·,·
O=C(Nc1nc2cc3c(cc2s1)OCO3)c1ccco1,25,68,·,75,·,72,69,68
CC(=O)Nc1ccc(SCC(=O)c2cc(C)n(Cc3cccs3)c2C)cc1,–,–,–,–,–,–,·,·
Cc1cc(NCCCn2ccnc2)n2ncc(-c3ccccc3)c2n1,33.8,66.9,87.0,76.8,–,62.1,62.2,56.1
Cc1ccccc1-c1nc(-c2ccccn2)no1,46,84,95,87,–,80,86,82
N#Cc1ccccc1NC(=O)CNc1ccccc1N1CCCCC1,–,–,–,–,–,–,·,·
COc1cc(OC)cc(C(=O)OCC(=O)c2cc(C)n(CC3CCCO3)c2C)c1 (centres undefined),·,·,·,–,·,·,·,·
CCOC(=O)c1cnc(Nc2nc3ccccc3o2)nc1C,18,81,91,88,–,79,86,75
CN(C)S(=O)(=O)c1ccc(-c2ccccc2)cc1,–,–,–,–,–,–,·,·
COc1cc(SC)ccc1C(=O)Nc1ccccn1,18,68,·,77,·,66,47,38
CCOC(=O)N1CCC(n2c(=S)[nH]c3ccccc3c2=O)CC1,–,–,–,–,–,–,·,·
Cc1ccnc(NC(=O)/C=C/c2ccccc2Cl)c1,35,–,76,55,–,–,58,47
Cn1cccc1/C=N/NC(=O)CSc1nc2ccccc2[nH]1,–,–,·,–,·,·,·,·
COc1ccc(O)c(C(=O)CC(=O)c2ccccc2)c1,24.5,60.2,–,·,–,57.9,–,–
SMILES,HSP90 refold inh,PPC-1+TRAIL kill,FLuc inhib CS,C8 TRAIL sens,FLuc stim CS,PPC-1 tox,HSP90 inh confirm,luciferase ctr
Cc1ccc2nc(-c3ccc(NC(=O)C4CCCO4)cc3)[nH]c2c1 (centres undefined),24,65,82,57,–,64,55,35
CC1CCCN(c2ccc3nc4ccccc4c(=O)n3n2)C1 (centres undefined),35.7,82.8,93.8,77.5,–,82.9,59.8,37.9
CC(=O)C1C(=O)CC(C)(O)C(C(C)=O)C1c1ccccc1 (centres undefined),–,–,–,–,–,·,·,·
Cc1ccc(-n2[nH]c(=O)c(-c3ccccn3)c2C)cc1,69.6,–,79.1,60.7,–,50.9,81.3,75.7
c1ccc2c(c1)CCN(c1nc3cc4c(cc3s1)OCCO4)C2,53.5,84.4,89.1,75.0,–,84.4,73.3,73.8
Cc1cc(C(=O)COC(=O)c2ccccc2Br)c(C)n1CC1CCCO1 (centres undefined),85.3,79.7,·,76.7,·,76.5,84.0,83.6
CCOC(=O)C1=C(CSc2nc(-c3ccncc3)ccc2C#N)OC(N)=C(C#N)C1c1ccc(OC)cc1 (centres undefined),–,–,–,–,–,–,·,·
O=C(N/N=C/c1cccs1)c1n[nH]c2c1CCCC2,35.8,56.4,·,74.5,·,–,76.5,70.9
CCCCCN=Cc1c(C)[nH]n(-c2nc3ccccc3s2)c1=O,26.0,90.6,52.0,83.9,–,91.2,–,–
COc1ccc(C(C)NC(=O)C2CCCO2)cc1OC (centres undefined),–,–,–,–,–,–,·,·
Cc1csc(NC(=O)c2ccc(N3CCCC3=O)cc2)n1,42.2,56.0,89.2,70.6,–,53.4,77.0,68.3
O=C(/C=C/c1cccs1)c1ccc(N2CCOCC2)cc1,31.3,63.5,96.3,76.2,–,65.3,58.4,68.6
CC(NC(=O)c1cc(COc2ccc(-n3cncn3)cc2)on1)c1ccc(F)cc1 (centres undefined),·,·,·,–,·,·,·,·
O=C(CSc1nnc(CNC(=O)c2ccco2)o1)Nc1cccc(Cl)c1,–,·,·,–,·,·,·,·
O=C1/C(=C/c2cccc([N+](=O)[O-])c2)CSc2ccc(Cl)cc21,–,–,·,–,·,·,·,·
COc1ccc(NC2=Nc3ccccc3CC2)cc1,–,–,–,–,–,·,·,·
O=[N+]([O-])c1ccccc1/C=N/Nc1nccnc1Cl,–,–,–,–,–,·,·,·
CC(=O)c1c(C)[nH]c(C(=O)Nc2nc(C)cs2)c1C,51,66,90,73,–,65,77,66
O=C(Nc1cccc([N+](=O)[O-])c1)c1ccncc1,–,–,–,–,–,·,·,·
C/C(=N\NC(=O)c1cc(C(C)C)[nH]n1)c1ccncc1,–,·,·,–,·,·,·,·
CCc1ccc(-c2cc(C(=O)Nn3cnnc3)c3ccccc3n2)cc1,30,97,98,93,–,97,56,30
COc1cc(SC)ccc1C(=O)Nc1ncc(C)s1,80,73,93,80,–,76,88,85
CCCOc1cccc(-c2cc(C(=O)NNC(=S)NCC)c3ccccc3n2)c1,–,–,–,–,–,·,·,·
CCSc1nnc(NC(=O)c2nc(S(=O)(=O)Cc3ccc(F)cc3)ncc2Cl)s1,–,·,·,–,·,·,·,·
Cc1ccccc1Cn1ccc(NC(=O)CCSc2nc(-c3ccco3)cc(C(F)(F)F)n2)n1,–,–,–,–,–,–,·,·
Cc1nc(-c2ccc(NC(=O)c3ccccc3)cc2)cs1,20.6,64.3,87.7,75.9,–,61.3,39.6,27.9
Nc1ncnc2c1ncn2[C@@H]1O[C@H](C(=O)N[C@H]2c3ccccc3C[C@H]2OC=O)[C@@H](O)[C@H]1O,·,·,·,–,·,·,·,·
